{"source": "paper PMC3319430", "about": "(Journal of Medicinal Chemistry, 2009)", "key": {"[1]": {"conditions": "cited from earlier work"}, "[2]": {"conditions": "cited from earlier work", "remark": "listed apart in the source"}, "[3]": {"system": "renal cysts in E13.5 embryonic kidneys", "test": "Embryonic kidney organ culture model of polycystic kidney disease", "parameters": "species or system mouse", "in_short": "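Metanephroi from E13.5 mouse embryos, on porous inserts in DMEM/Ham's F-12 with glutamine, HEPES, insulin, transferrin, selenium, prostaglandin E, T3 and antibiotics, 37 °C humidified CO2. Medium with 100 µM 8-Br-cAMP ± test compound replaced every 12 h. For preformed cysts, compound was added at day 3 of 8-Br-cAMP. Transmitted-light images were taken, and % cyst area = total cyst area/total kidney area; 6–8 kidneys.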"}, "[4]": {"molecular_target": "CFTR chloride conductance (Homo sapiens, UniProt P13569)", "sequence (P13569 whole entry)": "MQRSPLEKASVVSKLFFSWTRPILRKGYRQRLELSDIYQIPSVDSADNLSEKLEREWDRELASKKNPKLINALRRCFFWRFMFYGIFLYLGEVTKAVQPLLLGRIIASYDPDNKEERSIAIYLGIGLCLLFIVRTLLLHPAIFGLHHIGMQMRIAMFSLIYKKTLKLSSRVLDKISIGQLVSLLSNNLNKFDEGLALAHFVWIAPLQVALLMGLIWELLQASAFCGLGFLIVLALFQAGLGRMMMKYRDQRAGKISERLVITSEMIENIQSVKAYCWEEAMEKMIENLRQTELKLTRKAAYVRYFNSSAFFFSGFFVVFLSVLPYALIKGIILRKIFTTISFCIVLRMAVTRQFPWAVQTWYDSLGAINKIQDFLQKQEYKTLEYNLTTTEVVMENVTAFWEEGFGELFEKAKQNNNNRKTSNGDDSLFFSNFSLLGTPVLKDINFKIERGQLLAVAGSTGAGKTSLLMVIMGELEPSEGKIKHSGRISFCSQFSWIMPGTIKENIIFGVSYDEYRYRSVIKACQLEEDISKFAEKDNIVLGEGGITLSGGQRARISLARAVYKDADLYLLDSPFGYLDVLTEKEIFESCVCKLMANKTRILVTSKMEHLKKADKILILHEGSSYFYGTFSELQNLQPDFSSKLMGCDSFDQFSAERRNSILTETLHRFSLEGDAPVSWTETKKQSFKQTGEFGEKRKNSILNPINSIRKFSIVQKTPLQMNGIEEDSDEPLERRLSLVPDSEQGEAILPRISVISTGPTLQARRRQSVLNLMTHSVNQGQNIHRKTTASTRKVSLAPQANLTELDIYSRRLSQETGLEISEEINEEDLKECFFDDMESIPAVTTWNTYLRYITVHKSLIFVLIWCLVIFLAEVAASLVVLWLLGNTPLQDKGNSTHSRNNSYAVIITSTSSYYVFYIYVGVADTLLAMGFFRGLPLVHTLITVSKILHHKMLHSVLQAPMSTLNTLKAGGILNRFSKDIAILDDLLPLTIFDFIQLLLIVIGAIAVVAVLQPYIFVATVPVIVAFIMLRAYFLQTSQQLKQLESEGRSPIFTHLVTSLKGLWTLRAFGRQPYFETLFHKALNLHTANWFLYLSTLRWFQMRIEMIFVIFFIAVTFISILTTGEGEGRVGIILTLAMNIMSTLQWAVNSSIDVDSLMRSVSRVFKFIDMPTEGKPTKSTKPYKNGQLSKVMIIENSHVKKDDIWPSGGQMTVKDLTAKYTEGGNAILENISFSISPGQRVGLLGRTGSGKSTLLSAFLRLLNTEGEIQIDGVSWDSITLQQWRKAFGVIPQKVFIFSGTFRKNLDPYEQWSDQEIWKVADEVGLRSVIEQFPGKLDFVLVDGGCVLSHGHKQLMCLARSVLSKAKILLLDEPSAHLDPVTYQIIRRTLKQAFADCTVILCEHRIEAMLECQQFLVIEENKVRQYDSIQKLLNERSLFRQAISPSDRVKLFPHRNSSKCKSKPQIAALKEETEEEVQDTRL", "test": "Apical membrane chloride current", "format": "cell-based"}, "[5]": {"system": "calcium-activated chloride channels", "test": "UTP-induced chloride current in cystic fibrosis", "format": "cell-based, human", "conditions": "10 or 20 µM", "in_short": "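Short-circuit current in cystic fibrosis human bronchial epithelial cells on inserts in Ussing chambers. Krebs-bicarbonate solution on both sides, gassed with 5% CO2 in air, 37 °C. ENaC was blocked with 10 µM amiloride. Calcium-activated chloride channels were stimulated with 100 µM UTP, and test compound was added.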"}, "human wild-type CFTR": {"molecular_target": "human wild-type CFTR (Homo sapiens, UniProt P13569)", "sequence (P13569 whole entry)": "as above", "test": "Whole-cell patch-clamp in CFTR-expressing FRT cells", "format": "cell-based", "conditions": "500 nM; ±100 mV"}, "CFTR [6]": {"molecular_target": "T1, CFTR (Homo sapiens, UniProt P13569)", "T1 sequence (P13569 whole entry)": "as above", "test": "Cell-attached single-channel patch-clamp recordings of CFTR", "format": "cell-based", "conditions": "1 µM"}, "CFTR [7]": {"molecular_target": "T1, CFTR", "test": "Fluorescence platereader assay of CFTR-mediated iodide influx", "format": "cell-based", "conditions": "result in words", "in_short": "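FRT cells co-expressing human wild-type CFTR and YFP-H148Q halide sensor, assayed 48 h after plating at confluence. After PBS washes, cells were activated with 5 µM forskolin, 100 µM IBMX and 25 µM apigenin. Test compound was added 5 min later, 25 µM final, for 15 min. Fluorescence was read 2 s baseline, then 10 s after iodide-for-chloride PBS addition. Initial influx rate was fitted by nonlinear regression.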"}}, "data": [{"smiles": "O=C(O)c1ccc(/C=C2\\SC(=S)N(c3cccc(C(F)(F)F)c3)C2=O)cc1", "note": "[CFTRinh-172]", "values": [{"measurement": "Toxicity", "setting": "[1]", "result": "low toxicity"}, {"measurement": "Aqueous solubility", "setting": "[2]", "result": "low aqueous solubility"}]}, {"smiles": "Cc1ccc(C2Nc3ccccc3-n3c(-c4ccccc4)c4c(=O)n(C)c(=O)n(C)c4c32)o1", "note": "(stereo not shown) [PPQ-102, 7,9-Dimethyl-11-phenyl-6-(5-methylfuran-2-yl)-5,6-dihydropyrimido[4′,5′-3,4]pyrrolo[1,2-a]quinoxaline-8,10-(7H,9H)-dione]", "values": [{"measurement": "Inhibition of cyst formation (percentage area occupied by cysts)", "setting": "[3]; 0.5 µM, 100 µM 8-Br-cAMP, 4 days in culture", "result": "> 60", "unit": "%"}, {"measurement": "Reversibility of cyst inhibition", "setting": "[3]; 2.5 µM removed after 3 days, 8-Br-cAMP continued", "result": "reversible"}, {"measurement": "Size of preformed cysts", "setting": "[3]; 5 µM added at day 3 of 8-Br-cAMP, over 1 and 2 days", "result": "remarkable reduction in cyst size"}, {"measurement": "Cysts at 2.5 and 5 µM", "setting": "[3]; 2.5 and 5 µM, 100 µM 8-Br-cAMP, 4 days", "result": "near complete absence of cysts"}, {"measurement": "Kidney growth", "setting": "[3]; in culture medium", "result": "did not affect kidney growth"}, {"measurement": "Reversibility of inhibition", "setting": "[4]; 30 min incubation with 2 µM followed by 10 min washout", "result": "complete restoration of CFTR chloride current"}, {"measurement": "Potency with apigenin or IBMX as agonists compared to CPT-cAMP", "setting": "[4]; apigenin (100 µM) or IBMX (100 µM)", "result": "mildly reduced"}, {"measurement": "Inhibition of UTP-induced chloride currents", "setting": "[5]", "result": "little inhibition"}, {"measurement": "CFTR current-voltage relationship after addition", "setting": "human wild-type CFTR", "result": "remained linear"}, {"measurement": "Mean channel closed time", "setting": "CFTR [6]", "result": "greatly increased"}, {"measurement": "Mean channel open time", "setting": "CFTR [6]", "result": "did not significantly change"}, {"measurement": "Unitary conductance", "setting": "CFTR [6]; +80 mV", "result": "did not change"}, {"measurement": "Channel open probability (Po)", "setting": "CFTR [6]; forskolin 10 µM and IBMX 100 µM, control 0.50 ± 0.04", "result": "0.14 ± 0.03"}]}, {"smiles": "Cc1ccc(C(=O)Nc2ccccc2-n2cc3c(c2-c2ccccc2)c(=O)n(C)c(=O)n3C)o1", "note": "[PPQ-102b, N-(2-(1,3-Dimethyl-2,4-dioxo-5-phenyl-3,4-dihydro-1H-pyrrolo[3,4-d]pyrimidin-6(2H)-yl)phenyl)-5-methylfuran-2-carboxamide]", "values": [{"measurement": "CFTR inhibition activity", "setting": "CFTR [7]", "result": "abolished CFTR inhibition activity"}]}]}
